Only some compounds are listed: those with a hit (about 2.7% of all), similar ones and a draw of the others.
CSN inh: CSN deneddylation inhibition; 360,000 compounds, 0.38% hits; Q92905; inhibition, % at 12.5 µM; Purified CSN, SCF-Nedd8-OG deneddylation, fluorescence polarization;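 active = pattern-corrected inhibition above about 35%, with an unprinted fluorescence ratio check between 0.5 and 1.5, limit read from the data, passing the limit was not always enough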
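Schedule: reaction 90 min, room temperature / Assay system: HEK293T-derived human Csn5 enzyme / Input: Csn5 at 0.24 nM final / Measure: inhibition of Csn5 cleavage, % / Control set: substrate-only high control, full reaction low control / Technique: fluorescence polarization of the substrate / Buffer or medium: Tris/NaCl/DTT buffer, pH 7.5 / Reagent: SCFSkp2-Nedd8OG substrate at 10 nM final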
TPT1 inhibitor: blocks Candida albicans tRNA 2'-phosphotransferase; recombinant caTPT1, FP RNA substrate dephosphorylation; inhibition, % at 5 µM; 300,000 compounds, 0.81% hits;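 active = inhibition above the mean of all tested compounds plus 3 SD, set per screening campaign, cut at about 24% in these data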
HNF4A DNA FP: change in binding of human HNF4 alpha to DNA. P41235. HNF4a-FITC DNA binding, fluorescence polarization, 1 h. activity change, % at 10 µM. 360,000 compounds, 0.3% hits; in the data active = activity change above about 30%, passing the limit was not always enough
PP1 inh: blocks human PP1-alpha phosphatase, a PP5 counter-screen. purified PP1alpha, OMFP fluorescence. 320,000 compounds, 0.9% hits. inhibition, % at 6.7 µM. P62136;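 active = inhibition above the mean inhibition of all tested compounds plus 3 SD, computed separately for each screening campaign, cut at about 15% in these data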
Rpn11 inh: inhibitors of human proteasome Rpn11; inhibition, % at 20 µM; 360,000 compounds, 0.59% hits; AID 588493; O00487; human 26S proteasome, Ub4-pepOG fluorescence polarization; 20S core pre-blocked with epoxomicin;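 active = inhibition at 20 µM, scaled to each plate's controls, above about 33%, limit read from the data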
NadD block: NadD (S. aureus) enzyme inhibition; purified NadD enzyme, colorimetric absorbance read-out; inhibition, % at 20 µM; 360,000 compounds, 0.78% hits; in the data active = inhibition above about 26%
Rpn11 inh conf: confirmation of human proteasome Rpn11 inhibitors; shares compounds with Rpn11 inh; purified human 26S proteasome, Ub4-pepOG fluorescence polarization; proteasome pretreated with epoxomicin; inhibition, % at 20 µM; 1,900 compounds, 29% hits
MMP-2 counter: MMP-2 (human) inhibition counter-screen; shares compounds with Rpn11 inh; recombinant MMP-2, FRET peptide cleavage fluorescence; inhibition, % at 20 µM; 1,900 compounds, 4% hits; AID 602330;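 note: human MMP-2 activated beforehand with APMA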
Target sequence (P08253 whole entry, looked up): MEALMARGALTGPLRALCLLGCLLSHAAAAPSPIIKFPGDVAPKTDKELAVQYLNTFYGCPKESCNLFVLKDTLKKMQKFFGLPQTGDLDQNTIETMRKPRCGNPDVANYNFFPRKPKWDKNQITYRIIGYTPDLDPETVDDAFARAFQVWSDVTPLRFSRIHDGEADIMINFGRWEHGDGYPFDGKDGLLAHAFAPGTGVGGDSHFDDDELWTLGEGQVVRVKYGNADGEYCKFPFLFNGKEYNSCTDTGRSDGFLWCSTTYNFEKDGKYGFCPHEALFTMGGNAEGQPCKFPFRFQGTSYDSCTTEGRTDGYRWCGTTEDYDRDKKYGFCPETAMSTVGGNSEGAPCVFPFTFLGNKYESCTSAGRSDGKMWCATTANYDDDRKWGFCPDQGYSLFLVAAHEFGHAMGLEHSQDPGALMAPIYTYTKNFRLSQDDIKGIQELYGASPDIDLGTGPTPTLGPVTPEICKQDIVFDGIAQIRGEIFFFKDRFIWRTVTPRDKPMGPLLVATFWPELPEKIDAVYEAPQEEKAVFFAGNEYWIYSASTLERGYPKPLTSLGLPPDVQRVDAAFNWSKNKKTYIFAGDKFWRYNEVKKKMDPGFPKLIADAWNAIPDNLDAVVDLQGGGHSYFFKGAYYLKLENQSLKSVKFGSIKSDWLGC
Thrombin inh: blocks bovine thrombin, flagging nonselective RPN11 hits. AID 602333. bovine thrombin cleavage of Ub4-pepOG, fluorescence polarization. shares compounds with Rpn11 inh. 1,900 compounds, 13% hits. inhibition, % at 20 µM;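 active = mean inhibition at least 40% at 20 µM, or signal 3 deviations below plate average, so some actives read negative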
A number is an active result; – = inactive; · = no result shown; + = active, no number. Cut-off read from the data, not from the text of the source, unless noted: active = inhibition above about 40%; inactive = the rest.

SMILES | CSN inh | TPT1 inhibitor | HNF4A DNA FP | PP1 inh | Rpn11 inh | NadD block | Rpn11 inh conf | MMP-2 counter | Thrombin inh
CC(C)(C)Cc1c(-c2ccco2)nc2ccc(Cl)cn12 | – | · | – | · | – | – | · | · | ·
FC(F)c1nc2nc(Cl)c(Cl)nc2[nH]1 | – | · | – | · | – | – | · | · | ·
COCCNC(=O)CN(CC1CCCO1)C(=O)CCC(=O)Nc1ccccn1 (centres undefined) | – | – | – | – | 50 | – | – | – | –
COc1ccc(N2CCN(C(=O)CSc3ncccc3-c3nc4ccccc4[nH]3)CC2)cc1 | – | – | – | – | 36 | – | – | – | –
O=C(c1ccc(Cl)c(S(=O)(=O)N2CCc3ccccc3C2)c1)N1CCN(c2ccccc2)CC1 | – | – | – | – | – | – | · | · | ·
C#CCn1c(=NC(=O)c2cccs2)sc2cccc(OC)c21 | – | – | – | – | 68 | – | 50 | – | –
O=c1[nH]c(=O)n(CCc2ccc(F)cc2)c(O)c1C=NCc1ccc2c(c1)OCO2 | – | – | – | – | 90 | – | – | – | –
CCCOc1ccc(C(C)=O)cc1CSCCC#N | – | – | – | – | – | – | · | · | ·
COc1cc(/C=N/NC(=O)c2cc3ccccc3cc2O)ccc1OCCN1CCCCC1 | – | – | – | – | 63.9 | – | – | – | –
O=C(OCc1cn([C@@H]2C[C@H](c3ccc(Cl)cc3)N(C(=O)c3cccs3)C[C@H]2O)nn1)c1ccccc1 | – | · | – | · | – | – | · | · | ·
Cc1nc2c(sc3nc(N4CCOCC4)c4c(c32)CC(C)(C)OC4)c(-c2ccc(Cl)cc2)c1C(=O)O | – | – | – | – | 57 | – | – | – | –
O=C(NCc1ccco1)C12CN(Cc3ccccc3)CC1C(c1ccc([N+](=O)[O-])cc1)=NO2 (centres undefined) | – | – | – | – | – | – | · | · | ·
CCOc1ccc(NC(=O)COC(=O)CCN2C(=O)C3CC=CCC3C2=O)cc1OCC (centres undefined) | – | · | – | – | – | – | · | · | ·
COc1ccc(C(C)(C)C)cc1NC(=O)CCCN1C(=O)NC(C)(C)C1=O | – | · | – | – | – | – | · | · | ·
COc1cccc(OC)c1C(=O)NC(=S)Nc1ccc2c(c1)Cc1ccccc1-2 | – | – | – | – | + | – | – | – | –
CCOC(=O)N1CCN(C(=O)c2cc(OC)c(OC)c(OC)c2)CC1 | – | – | – | – | 35 | – | – | – | –
CC1CCC2(CC1)NC(=O)N(CC(=O)Nc1sc3c(c1C(N)=O)CCC3)C2=O (centres undefined) | – | – | – | – | 65 | – | – | – | –
COc1ccc(-c2cnc(C(N)=O)c(=O)[nH]2)cc1 | – | · | – | · | – | – | · | · | ·
Cc1ccc(C(=O)NNC(=O)c2ccc(S(=O)(=O)N3CCCCC3)cc2)cc1 | – | · | – | · | – | – | · | · | ·
O=[N+]([O-])c1ccc(N=Cc2sc3ccccc3c2O)cc1 | – | 51 | – | – | 62 | – | – | – | –
O=C(OCc1ccccc1)/C(=C(\O)c1ccccc1Br)c1ccc(-c2ccccc2)cn1 | – | – | – | – | – | – | · | · | ·
CC1(C)Cc2ccccc2C(NNC(=O)c2ccc(Br)o2)=N1 | – | – | – | – | – | – | · | · | ·
CCC1CCCCN1CCCNC(=O)CSc1nc2nc(C)c(Cc3ccc(C)cc3)c(C)n2n1 (centres undefined) | – | – | – | – | – | – | · | · | ·
Nn1c(SCC(=O)Nc2nccs2)nnc1-c1cccnc1 | – | · | – | – | – | – | · | · | ·
CC1(C(=O)NCc2ccc(F)c(F)c2)Cc2c(-c3ccccc3)ccnc2O1 (centres undefined) | – | · | – | · | – | – | · | · | ·
SMILES | CSN inh | TPT1 inhibitor | HNF4A DNA FP | PP1 inh | Rpn11 inh | NadD block | Rpn11 inh conf | MMP-2 counter | Thrombin inh
Fc1ccc(Nc2nc(-c3ccncc3)nc3ccccc23)cc1F | – | – | – | – | 80 | – | – | – | –
COc1cc(/C=C(/C#N)C(=O)Nc2ccccc2)c(Br)cc1OCc1ccc(C(=O)O)cc1 | – | – | – | – | – | – | · | · | ·
N#Cc1cc2ccccc2nc1SCC(=O)Nc1ccccc1N1CCOCC1 | – | – | – | – | – | – | · | · | ·
CCNC(=S)NNC(=O)c1ccncc1 | – | – | – | – | – | – | · | · | ·
CC(=O)c1ccc(N2CCN(C(=O)Cc3cccs3)CC2)cc1 | – | – | 88 | – | 62 | – | – | 50 | –
Oc1cccc2ccc(N3CCOCC3)nc12 | – | – | – | – | – | – | · | · | ·
Cc1ccnc2c1ccc1c(C)ccnc12 | – | · | – | – | 46 | – | – | – | –
Cc1ccc(S(=O)(=O)N(C)C[C@@H]2OCCCC[C@H](C)Oc3ccc(NC(=O)Nc4ccc(F)cc4)cc3C(=O)N([C@H](C)CO)C[C@H]2C)cc1 | – | · | – | · | – | – | · | · | ·
Cc1ccc(CN2CCC[C@]3(N[C@H](c4ccc(C(F)(F)F)cc4)[C@@H]4C(=O)N(Cc5ccccc5)C(=O)[C@@H]43)C2=O)cc1 | – | · | – | · | – | – | · | · | ·
COc1ccc(C2=NN(C(C#N)c3ccc(OC)c(OC)c3)C(c3ccccc3)C2)cc1 (centres undefined) | – | – | – | – | 65.7 | – | – | – | –
COC(=O)Cn1c(=O)c2c(nc3n2CCCN3CCc2ccc(OC)c(OC)c2)n(C)c1=O | – | – | – | – | – | – | · | · | ·
COc1ccc2cc(-c3csc(-c4cccnc4)n3)ccc2c1 | – | – | – | – | 65 | – | – | – | –
Cc1ccc(/C=N/c2sc(Cc3ccccc3)c(C)c2C(N)=O)o1 | – | – | – | – | – | – | · | · | ·
CN(C)c1ccc(C(CNS(=O)(=O)c2ccc3ccccc3c2)N2CCOCC2)cc1 (centres undefined) | – | – | – | – | – | – | · | · | ·
Cc1ccc(/C=C2\SC(=S)N(CCC(=O)NNC(=O)c3ccncc3)C2=O)cc1 | – | – | – | – | 44 | – | – | – | –
CCc1ccc(O)c(N=Cc2cccc(C)c2O)c1 | – | – | – | – | 43.7 | – | 43.5 | – | –
COc1ccc(Cc2c(-c3ccccc3)nc3c(C)cc(Br)cn23)c(C)c1 | – | · | – | · | 63 | – | – | 47 | –
COC(=O)c1sccc1NC(=O)c1ccncc1 | – | – | – | – | 48 | – | – | – | –
Cc1cc(-c2n[nH]c(=S)n2/N=C/c2ccc(Br)s2)n[nH]1 | – | – | – | – | – | – | · | · | ·
CCc1nnc(NC(=O)c2ccc(S(=O)(=O)N(CCOC)CCOC)cc2)o1 | – | – | – | – | – | – | · | · | ·
CC1CN(S(=O)(=O)c2cccc(C(=O)OC/C(O)=C(\C#N)c3nc4ccccc4[nH]3)c2)CC(C)O1 (centres undefined) | – | – | – | – | 40 | – | – | – | –

From PubChem
